Measured values gathered from unrelated publications.
Protocols differ between the studies behind these lines.
Target: Casein kinase I isoform epsilon (CSNK1E, Homo sapiens, UniProt P49674)

COc1cnc(Nc2cccc(S(N)(=O)=O)c2)nc1N1CCN(c2ccccc2)CC1 — remaining binding (binding; competition with immobilised ligand; 1 µM): 100%
O=C(NCCCN1CCOCC1)c1ccc(Nc2nccc(-c3cc4ccccc4s3)n2)cc1 — remaining binding (binding; competition with immobilised ligand; 1 µM): 100%
O=C(NCc1ncc(C(F)(F)F)cc1Cl)c1ccc2c(c1)C1(CCS(=O)(=O)CC1)[C@H](C1CC1)N2S(=O)(=O)c1ccc(F)cc1 — remaining binding (cell-free assay; competition with immobilised ligand; 1 µM): 100%
C[C@@H](c1ccc(-n2cnc3c(N)ncnc32)cc1)N1CCc2nn(C)c(Cc3ccccc3)c2C1=O — remaining binding (binding; competition with immobilised ligand; 0.1 µM): 83%
Cc1nc(N2CC[C@@H](O)C2)ncc1-c1cc(C(F)(F)F)cc2[nH]ncc12 — remaining binding (binding; competition with immobilised ligand; 1 µM): 79%
c1cncc(-c2cccc(Nc3nccc(NC4CCCCC4)n3)c2)c1 — remaining binding (binding; competition with immobilised ligand; 10 µM): 11%
CN(c1ccnc(CNc2nc(Nc3ccc4c(c3)CC(=O)N4)ncc2C(F)(F)F)n1)S(C)(=O)=O — remaining binding (cell-free assay; competition with immobilised ligand; 1 µM): 100%
c1cnn2ncc(-c3ccnc(N4CCC45COC5)n3)c2c1 — remaining binding (binding; 1 µM): 53%
O=C(c1ccc(Nc2ncc(Cl)c(-c3ccc(Cl)s3)n2)cc1)N1CCC(N2CCCC2)CC1 — remaining binding (binding; competition with immobilised ligand; 1 µM): 100%
CC(=O)C1=C(C)N(c2cccc(C(F)(F)F)c2)C(=O)N[C@@H]1c1ccc(C#N)nc1 — remaining binding (cell-free assay; competition with immobilised ligand; 1 µM): 100%
Cc1cnc(Nc2ccc(C(=O)N3CCC(N4CCCC4)CC3)cc2)nc1-c1cc2ccccc2s1 — remaining binding (binding; competition with immobilised ligand; 1 µM): 100%
COc1ncc2cc3ccccc3nc2c1C#N — remaining binding (cell-free assay; competition with immobilised ligand; 5 µM): 86%
CN(c1nccc(-c2cnn3ncccc23)n1)C1CC1 — remaining binding (binding; 1 µM): 100%
COc1cnc(Nc2cccc(S(N)(=O)=O)c2)nc1N1CCN(c2ccccc2)C(=O)C1 — remaining binding (binding; competition with immobilised ligand; 1 µM): 100%
CC1CCCN1c1nccc(-c2cnn3ncccc23)n1 (stereo not shown) — remaining binding (binding; 1 µM): 100%
C=CC(=O)N1CCC(C(=O)NCC(=O)N2CCN(c3nc(-c4cnc(N)nc4C(F)F)nc(N4CCOCC4)n3)CC2)CC1 — remaining binding (binding; competition with immobilised ligand; 1 µM): 87%
N[C@@H]1CCN(c2nccc(-c3cnn4ncccc34)n2)C1 — remaining binding (binding; 1 µM): 31%
Cc1cc(C)c(-n2ccn3nc(-c4cccnc4)cc23)cc1NC(=O)c1cc(C#N)cc(S(F)(F)(F)(F)F)c1 — remaining binding (cell-free assay; competition with immobilised ligand; 0.1 µM): 98.7%
C[C@H]1CCN(c2nccc(-c3cnn4ncccc34)n2)C1 — remaining binding (binding; 1 µM): 49%
CC(=O)N1CCC(c2ccc(C(=O)NC(=N)N)cc2C(F)(F)F)CC1 — remaining binding (cell-free assay; competition with immobilised ligand; 1 µM): 100%
CN(C)c1ncc(F)c(-c2cnn3ncccc23)n1 — remaining binding (binding; 1 µM): 100%
O=C(NCC1CCOCC1)c1n[nH]cc1NC(=O)c1c(F)cccc1F — remaining binding (binding; competition with immobilised ligand; 1 µM): 81%
